The list is not random: actives were taken first. Their share in the collection is about 3%.
M4 ag – agonists of human muscarinic M4 receptor (CHRM4); P08173; CHO-K1 hM4/Gqi5, Fluo-8 calcium fluorescence; vehicle 0%, full acetylcholine response 100%; activation, % at 3 µM; 360,000 compounds, 0.14% hits;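 active = activation above the run mean over all test wells plus 3 SD, cut at about 32% in these data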;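 also: peak over basal fluorescence ratio per well then scaled between controls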
M4 PAM – potentiates acetylcholine response at human M4 receptor. P08173. CHO-K1 hM4/Gqi5, Fluo-8 calcium fluorescence, ACh EC20; 0% = ACh EC20, 100% = maximal ACh. activation, % at 3 µM. 360,000 compounds, 0.4% hits. AID 624126;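 active = activation above its plate's cutoff, the mean activation of sample wells plus 3 SD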
TAAR1 antag – antagonists of human TAAR1; Q96RJ0; CHO RD-HGA16 TAAR1, Fluo-8 calcium fluorescence, antagonist; inhibition, % at 3 µM; 360,000 compounds, 1.5% hits; AID 624466;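 active = inhibition above a per-plate cutoff, the mean inhibition of test compounds on that plate plus 3 SD, cut at about 49% in these data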
Target sequence (Q96RJ0 whole entry, looked up): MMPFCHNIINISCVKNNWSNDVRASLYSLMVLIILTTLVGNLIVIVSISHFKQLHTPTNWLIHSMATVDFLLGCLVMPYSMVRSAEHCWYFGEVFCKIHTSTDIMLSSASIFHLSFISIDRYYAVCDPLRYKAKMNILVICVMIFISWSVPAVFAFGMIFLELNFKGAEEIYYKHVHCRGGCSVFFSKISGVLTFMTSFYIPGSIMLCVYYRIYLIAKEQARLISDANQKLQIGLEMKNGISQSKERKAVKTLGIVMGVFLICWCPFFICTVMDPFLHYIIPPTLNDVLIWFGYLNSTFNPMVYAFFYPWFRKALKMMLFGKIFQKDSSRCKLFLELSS
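Assay system: RD-HGA16 CHO cells with stable hTAAR1 and Gα16 / Reagent: EC80 β-phenethylamine stimulus / Doses: 3 µM, single point / Timing: dye loading 75 min at 37 °C, then 30 min room temperature / Measured by: Fluo-8 intracellular calcium dye fluorescence, real-time kinetic reads / Controls: vehicle wells and EC80 agonist wells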
M4 antag – blocks acetylcholine activation of human M4 receptor | 360,000 compounds, 0.73% hits | inhibition, % at 3 µM | CHO-hM4 cells, ACh EC80, Fluo-8 calcium fluorescence;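 active = inhibition above its plate's cutoff, the mean inhibition of sample wells plus 3 SD, cut at about 27% in these data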
TAAR1 ag – human TAAR1 agonism. 360,000 compounds, 0.99% hits. Q96RJ0. activation, % at 3 µM. CHO RD-HGA16 TAAR1, Fluo-8 calcium fluorescence; vehicle wells 0%, saturating PEA agonist 100%. AID 624467;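 active = activation above the mean activation of all test compounds in the run plus 3 SD, cut at about 38% in these data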
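test system = CHO RD-HGA16 cells carrying human TAAR1 plus Gα16 | schedule = 17-24 h seeding, 75 min 37 °C dye, 30 min RT | compound dosing = 3 µM single concentration | control set = DMSO and PEA EC100 | replicates = n 1 | signal = Fluo-8 fluorescence, 5 s baseline then 140 s kinetic read | measure = percent activation vs PEA EC100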
Hits are given with their value; - = inactive; . = no result given.

SMILES	M4 ag	M4 PAM	TAAR1 antag	M4 antag	TAAR1 ag
O=C(/C=C(\Nc1ccc(Cl)c(C(F)(F)F)c1)c1ccccc1)c1ccccc1	.	.	-	.	-
CCN(CC)S(=O)(=O)c1ccc(OC(C)C)c(NC(=O)c2c3c(nc4ccccc24)CCN(Cc2ccccc2)C3)c1	-	-	54.5	-	-
O=[N+]([O-])c1ccc2nc(NN=Cc3ccc(O)cc3)sc2c1	-	-	51	-	-
CCc1ccc(NC(=O)C2CCN(S(=O)(=O)c3ccc4c(c3)CC(C)N4C(C)=O)CC2)cc1 (configuration not stated)	-	-	50	-	-
O=C(NCc1ccccc1)C(CCc1ccccc1)n1c(=O)c(-c2ccccc2)nc2ccccc21 (configuration not stated)	-	-	-	-	-
Cc1ccccc1-c1ccc2c(c1)[C@@H]1C[C@H](N(C)CC3CCCCC3)[C@H]([C@H](C)O)CN1CC2	.	.	-	.	-
COc1ccc(OCC(=O)NNC(=S)NC(=O)c2ccc([N+](=O)[O-])cc2)cc1	-	-	-	-	-
Cn1c(C(=O)NCC2CCCO2)cc2c(=O)n(C)c3ccccc3c21 (configuration not stated)	-	-	-	-	-
CC(C)(C)OC(=O)C[C@@H]1C/C=C\C[C@@H](CC(=O)N(CCO)Cc2ccccc2)C(=O)N[C@@H](c2ccccc2)COC1=O	-	-	49	-	-
CCc1cccc2cc3c(N)c(C(=O)Nc4ccc(S(=O)(=O)N5CCCC5)cc4)sc3nc12	-	-	65	-	-
CC(C)(C)C1(C)OC(=O)C(=Cc2ccc(OCC(=O)Nc3ccccc3)cc2)C(=O)O1 (configuration not stated)	-	30.1	.	-	.
Nc1ncnc2c1ncn2[C@@H]1O[C@H](C(=O)N[C@@H](CCc2ccccc2)C(=O)O)[C@@H](O)[C@H]1O	.	.	-	.	-
COc1ccc(-c2nn(-c3ccccc3)cc2C(=O)Nc2nccs2)cc1	-	-	-	-	-
CCOC(=O)Cn1nc(-c2ccc(C)cc2)c2ccccc2c1=O	-	-	-	-	-
Cn1c(CC(=O)Nc2ccc(Cl)c(Cl)c2)nnc1SCC(=O)N1CCN(c2ccccc2)CC1	-	-	-	-	-
O=C(Nc1nccs1)Oc1ccccc1	-	28	-	-	-
Cc1ccc(S(=O)(=O)N2CCC(C(=O)OCC(=O)N3C(C)CCCC3C)CC2)cc1C (configuration not stated)	-	-	-	-	-
O=S(=O)(c1ccccc1)N1CCCc2nc(-c3ccc(Br)cc3)ccc21	.	.	-	.	-
CC(=O)OC1c2ccccc2C(=O)N1Cc1ccccc1Cl (configuration not stated)	-	-	-	34	-
CC(O)C(NS(=O)(=O)c1ccc(Cl)cc1)C(=O)OCC(=O)c1c[nH]c2ccccc12 (configuration not stated)	-	-	58	-	-
COc1ccc(N2C(=O)c3n[nH]c(C(C)C)c3C2c2ccc(F)cc2)cc1 (configuration not stated)	.	.	-	.	-
O=C1NC[C@H](CCCCN2C[C@H](Cc3ccccc3)N(CCC3CCCCC3)C(=O)C2=O)N(CCc2ccccc2)C1=O	-	-	-	-	-
Cc1ccc(C(=O)Nc2ccc3c(c2)C(=O)N(CC2CCCO2)C3=O)cc1 (configuration not stated)	-	-	-	-	-
O=C(Nc1cccc(S(=O)(=O)N2CCCCC2)c1)c1ccc(S(=O)(=O)C(F)F)cc1	-	-	53	-	-
COc1ccc(NC(=O)CCNC(=O)c2ccc([N+](=O)[O-])cc2)cc1S(=O)(=O)N1CCOCC1	-	-	-	-	-
SMILES	M4 ag	M4 PAM	TAAR1 antag	M4 antag	TAAR1 ag
CCOC(=O)c1c(NC(=S)N2CCN(C)CC2)sc2c1CCN(C(=O)OCC)C2	-	12.0	-	-	-
COc1ccc(-c2nc(N3CCCCCC3)sc2C(=O)c2ccccc2)cc1	-	-	80.2	33.1	42.1
O=C1NC[C@H](CCCCN2CCN(CCc3ccc(O)cc3)C(=O)C2=O)N(CCC2CCCCC2)C1=O	-	-	-	-	-
COc1ccccc1NC(=O)CCCCCN1C(=O)c2cccc([N+](=O)[O-])c2C1=O	-	-	-	-	-
O=C(c1ccco1)N1CCN(C(=O)N2CCCCC2)CC1	-	-	-	-	-
CC(C)CN(CCNC(=O)CC1Oc2ccccc2NC1=O)CC(C)C (configuration not stated)	-	-	-	-	-
CC(C)C[C@H]1CN(CCCC[C@@H]2CNC(=O)C(=O)N2CCc2ccccc2)C(=O)C(=O)N1CCc1ccccc1	-	-	-	-	-
CCCOc1ccc(C(=O)N2CCCC2C(=O)O)cc1 (configuration not stated)	-	19	-	-	-
Cc1onc(-c2ccccc2Cl)c1C(=O)N1CCOC12CCCCC2	-	19	-	-	-
O=C(Nc1ccc(Oc2ccccc2)cc1)C1CCN(c2c3c(nc4ncnn24)CCC3)CC1	-	-	57	-	-
CC(C)(C)N=C1C([N+](=O)[O-])=CC=C2C1=NC1(CCCCC1)N2O	-	-	-	-	-
CCc1ccccc1N(C)S(=O)(=O)c1ccc2[nH]cc(C(=O)N3CCc4ccccc43)c(=O)c2c1	-	-	56.7	-	-
CCOc1ccc(/C=N/NC(=O)C(OC)c2ccccc2)cc1 (configuration not stated)	-	-	-	-	-
Oc1ccc(N=Nc2ccc3c(c2)OCCO3)c2ncccc12	37	-	79	30	-
CCCn1c(SCC(=O)Nc2ccccc2Cl)nc(O)cc1=O	-	-	-	-	-
Cn1nc(C(=O)OCC(=O)c2ccc(Cl)cc2)c2ccccc2c1=O	-	16	-	-	-
CC(C)(C)[C@@H]1COC(=O)[C@H](Cc2ccc(F)cc2)CC/C=C\C[C@H](CC(=O)N(CCO)Cc2ccccc2)C(=O)N1	-	-	56	-	-
Cc1ccccc1NC(=O)CN1C(=O)NC2(CCc3ccccc32)C1=O (configuration not stated)	-	-	-	-	-
OCCC1CN(Cc2ccncc2)CCN1C1CCCC1 (configuration not stated)	-	-	-	-	-
Cc1cccc(N=Nc2ccc(O)c3ncccc23)c1	-	-	76	-	-
CC#CC[N+](C)(C)CCCCCCCCCCCC	-	-	-	26.6	-
COC(=O)Cc1[nH]c(=S)[nH]c1C(=O)OC	-	33	-	-	-
CCCCc1c(-c2ccccc2OC)ncn1Cc1ccc(Cl)cc1Cl	.	.	-	.	-
NC(CCc1ccccc1)c1csc(Nc2ccc(C(=O)c3ccccc3)cc2)n1 (configuration not stated)	-	-	-	-	41
CC1(C(=O)NS(=O)(=O)c2ccccc2Cl)CCN1C(=O)CC1CCCC1 (configuration not stated)	-	15.0	-	-	-
Cc1ccc(S(=O)(=O)N2[C@@H](c3ccc(Br)cc3)C(C(=O)O)=CC[C@H]2c2cccs2)cc1	-	-	-	-	-
COc1ccc(OCC2CN(C3CCCC3)S(=O)(=O)CCO2)cc1 (configuration not stated)	.	.	-	.	-
C=C1CC(Cn2cc(Br)c(=O)[nH]c2=O)(c2ccc(-c3ccccc3)cc2)OC1=O (configuration not stated)	-	-	68	46	-
